In the series the test system is MS2 coat protein. Kind of series: apparent Kd, MS2 coat protein; higher = weaker binding; RNA-MaP array; FMN 200 µM where present. The gist of the method:
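On Illumina sequencing-chip clusters, designs were transcribed by stalled E. coli RNA polymerase and titrated with SNAP-549-labelled MS2 coat protein (0.7 or 1.5 nM, doubling to 3 µM), without and then with constant ligand, in 100 mM Tris-HCl pH 7.5, 80 mM KCl, 4 mM MgCl2, BSA, DTT, yeast tRNA and Tween-20. Apparent Kd is the median of filtered per-cluster curve fits to green signal normalised to red-channel RNA signal and control-cluster median Fmax.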

The mark [1] stands for this setting: designed as: OFF switch for flavin mononucleotide, no ligand.
Where [2] appears, read: ligand present: flavin mononucleotide, designed as: OFF switch for flavin mononucleotide.
Setting [3] is: designed as: ON switch for flavin mononucleotide, no ligand.
Where [4] appears, read: ligand present: flavin mononucleotide, designed as: ON switch for flavin mononucleotide.

By apparent Kd is commonly meant a dissociation constant that holds for the conditions of the assay.

With “CAGUACUGAGGAUAUACAUGAGGAUCACCCAUGUGUCCUAGCUAGGAUACUAGCAUUAGUAGAAGGCAGUACUG”, the “apparent Kd” value is, setting by setting: under setting [1], 0.018 µM; under setting [2], 0.213 µM.
As for “GCAACGCCUGACAUGAGGAUCACCCAUGUUAGAUUGUUAUGUCAGGAUAUUGUCGCGAAAUGUGAUGAGAAGGGAUAUGUUGCU”, the “apparent Kd” value reads like this: under setting [3], 0.48 µM; under setting [4], 0.0488 µM.
For “GUCCGUAGACAGAAGGUGACAUGAGGAUCACCCAUGUUAGUUGAGGUAUCAGCGAUCUGCGUGAUUGAGGAUAUGUCUACGGGC”, the “apparent Kd” value by setting is: under setting [1], 0.0079 µM; under setting [2], 0.00822 µM.
For “CUUCUGUAAGGAUAUUGCGAUAAGCAUGACAUCGCCGGUCGCAAGAAGGUACAUGAGGAUCACCCAUGUGCGGU” the same measures were 0.161 µM and 0.152 µM.
On to “UAAUAAUAGCAAGGAUAUGAUUAUUAUAAUAUAUCAGAAGGUGCACAUGAGGAUCACCCAUGUUUUAUAAUUUGUAAUUUAAAU”, for which the “apparent Kd” value under setting [1] came to 0.0544 µM and the “apparent Kd” value under setting [2] is 0.0379 µM.
For “GGUUGACAAAGUCAACCAAAUCGAACAUGAGGAUCACCCAUGUAGGAUAUGCUACUCAAAGAGUAGCAGAAGGACAUGUGCUUU” the same measures were 0.0407 µM and 0.227 µM.
As to “AAAGCAACAUGAGGAUCACCCAUGUAGGAUAUCGCUAUUGUAAUCAUGAAACAUGAUUACAAUAGCGAGAAGGACAUAUGGCCC”, the “apparent Kd” value under setting [1] stood at 0.0108 µM and the “apparent Kd” value under setting [2] is 0.0317 µM.
The matching figures for “UGGUACAUGAGGAUCACCCAUGUAAGAGCCCUCAUGCGAUGUAGAAGGUUAAUGCGAGUAGUGCUAAAGGAUAUACAUGAGUUU”: 0.212 µM and 0.173 µM.
“AGUCGGAUCUAUUAACAUGAGGAUCACCCAUGUAUUUGCAACUAGGAUAUCGAUUAUUAUUUCGUCGAGAAGGAGUAUACAUAA”: the “apparent Kd” value is, setting by setting: under setting [1], 0.0242 µM; under setting [2], 0.0373 µM.
For “UUGCGGUCAGGAUAUGCAUGGCGGGACUUGCGUCGUGGCGUGGAGAAGGGACAUGAGGAUCACCCAUGUGGAGA” the same measures were 0.0882 µM and 0.0657 µM.
The matching figures for “UAUAUAUAGUAAGGAUAUGUAUAUAUUUUGUAAACAGAAGGUACUGACAUGAGGAUCACCCAUGUUUUAGUGUGGGCAUGUAGA”: 0.0808 µM and 0.13 µM.
As for “AUUAUUUAGUAGAAGGACGACUAUUAAUAUUUCGUAGGAUAUACUAUUUACAUGAGGAUCACCCAUGUUUAAAUGGAACAAUGU”, the “apparent Kd” value runs as follows: under setting [1], 0.0112 µM; under setting [2], 0.014 µM.
The matching figures for “UGCAUGUAAGGAUAUGCACUGCGCGAGCCUGGCUCGCAAAGGCAGAAGGUACAUGAGGAUCACCCAUGUGAGAA”: 0.0915 µM and 0.0997 µM.
In the case of “GAGAUGUGAGGAUAUCUAGACCAUGGAAAAGCCACGGUCCGAGAGAAGGCACAUGAGGAUCACCCAUGUGAUGA”, the “apparent Kd” value under setting [1] was 0.0459 µM and the “apparent Kd” value under setting [2] was 0.171 µM.
Take “ACACAUGAGGAUCACCCAUGUAGCUGGCAUCUGCGCCAGCCACAGGAUAUACGGCAACACAAACCGUAGAAGGGUGAUAAACAC”: the “apparent Kd” value under setting [3] was 0.0595 µM and the “apparent Kd” value under setting [4] came to 0.0355 µM.
The matching figures for “AUUACAAUUGUAUACAUGAGGAUCACCCAUGUCAAAAGUCAUGAGGAUAUGGUAUUGUAGUUAUUCCAGAAGGCAUAAAGCUAA”: 0.0292 µM and 0.0164 µM.
As for “CAAAAUUGUGCAGGAUAUGCAGUUUGAUGGGCCUGUGGGAGAACAUGAGGAUCACCCAUGUGCUUGCAGAAGGGCACAAGCGAA”, the “apparent Kd” value runs as follows: under setting [1], 0.103 µM; under setting [2], 0.419 µM.
Take “CUCUUGUAAGGAUAUGCUGCUCGUCACGAAAGUGAUGAGUAGCAGAAGGUACAUGAGGAUCACCCAUGUAAAUA”: the “apparent Kd” value was found to be 0.111 µM under setting [1] and 0.0349 µM under setting [2].
For “GACAUGUGAGGAUAUCUGAUGUCUAACUUCGGUUAGACAUCAGAGAAGGCACAUGAGGAUCACCCAUGUCUGUC” the same measures were 0.194 µM and 0.232 µM.
For “AUCAGCUCGUCAGGAUAUACGUCACAGCGUCAGCAGUGUGGUAAGAUCACAUGAGGAUCACCCAUGUAGAAGGGACGAGCUGAU”, the “apparent Kd” value runs as follows: under setting [1], 0.0168 µM; under setting [2], 0.223 µM.
The matching figures for “GCCAGGAUGUAAGGAUAUGCUGAGGAAUACUCAGCAGAAGGUACAUGAGGAUCACCCAUGUAAUCCUAAUAAUAAUAACCUGGC”: 0.0111 µM and 0.0166 µM.
Turning to “CGAUUUGUAGGAUAUGUAUGAGUAAUCCCUUUUUAUGAAGAACAUGAGGAUCACCCAUGUAGAAGGGCAUUGUA”, the “apparent Kd” value worked out at 0.0196 µM under setting [1] and 0.0176 µM under setting [2].
Consider “GUGCACAUUCGAGGAUAUCGGAGAGGAAUCCUUCGAGAAGGCGAUUCAUGCUGUGUUAUUCUGGACAUGAGGAUCACCCAUGUG”, for which the “apparent Kd” value reads like this: under setting [3], 0.192 µM; under setting [4], 0.0978 µM.
For the sequence “AAUAACAGAGGAUAUACUGUUUUAUGUGUUUGUUGUUUUGAACAUGAGGAUCACCCAUGUAGAAGGCUGAUUGA”, the “apparent Kd” value by setting is: under setting [1], 0.0402 µM; under setting [2], 0.0413 µM.
For “UUUGUUUAUGCAGGAUAUUGACUUUUAUUUCUACAAGAAGGGCAUUACAUGAGGAUCACCCAUGUCUACAUGUAUUUAACUAGU” the same measures were 0.0678 µM and 0.0491 µM.
For “GGAUUACAUGAGGAUCACCCAUGUGAGGAUAUCGAUGUCCUAGGUCAAGUGCGGGACUCGAGAAGGCACUUGGA” the same measures were 0.0524 µM and 0.0289 µM.
As to “AGUACUCCAGAAGGAUAUGCAUCGGUGGAUGUCCUUAGGCGGACGGUCACAUGAGGAUCACCCAUGUAGAAGGUCUGGGAGCCG”, the “apparent Kd” value stood at 0.0398 µM under setting [1] and 0.238 µM under setting [2].
In the case of “UCAGAGGCUGACAUGAGGAUCACCCAUGUUAGAUUGUUAUGUCAGGAUAUUAUCUGGCAACCAGAUGAGAAGGGACCCUCUGUG”, the “apparent Kd” value under setting [3] was 0.022 µM and the “apparent Kd” value under setting [4] worked out at 0.00767 µM.
On to “CGGCGGAAAGGAUAUGCAUUAAUAUCCAAAUGUGGGCCACGACAUGAGGAUCACCCAUGUAGAAGGUUCAGCCG”, for which the “apparent Kd” value under setting [1] was 0.0153 µM and the “apparent Kd” value under setting [2] was 0.0139 µM.
As to “ACAUUAGUACCACAUGUAUUACAUGAGGAUCACCCAUGUAACUAGGAUAUGUAUUAGAAUUUACAACAGAAGGAGUUAAUAUGU”, the “apparent Kd” value runs as follows: under setting [1], 0.0098 µM; under setting [2], 0.0119 µM.
For “UAGAUGUGAGGAUAUACGUAGAUGCAGGUUCGUGUGGUGCUACAUGAGGAUCACCCAUGUAGAAGGCACGUCUU” the same measures were 0.0193 µM and 0.0202 µM.
The matching figures for “UAUAUACAUGAGGAUCACCCAUGUCAGGAUAUUAGAUAUAUAUAUACAUAUAAUUAUUUAAGAAGGGACACUAA”: 0.0438 µM and 0.046 µM.
In the case of “AUACUCAUGUAAGGAUAUGCAGCCGAAACGGCUGCAGAAGGUACUAUAAUACAUGAGGAUCACCCAUGUCAAAAUAAACUAGUU”, the “apparent Kd” value amounted to 0.155 µM under setting [3] and 0.0365 µM under setting [4].
For the sequence “CCUGUACAUGAGGAUCACCCAUGUUAGGAUAUUCAGCCCGUCGAGUAUAAGGGUUUAAGAAGAAGGGACGUGGC”, the “apparent Kd” value runs as follows: under setting [1], 0.0155 µM; under setting [2], 0.0161 µM.
Regarding “ACGUGUAAUACAGGAUAUGUUAUGGAUUAAUCAACCAGUUAUUACGUUUCGACAGAAGGGUAUACAUGAGGAUCACCCAUGUUA”, the “apparent Kd” value worked out at 0.0223 µM under setting [1] and 0.0179 µM under setting [2].
The matching figures for “ACUUGUAAGCAGAAGGCAGUCAUUAUAUUCAUCAUGUAGACAUGAGGAUCACCCAUGUAUAGUACUGAGGAUAUGCAUCGAUAG”: 0.00675 µM and 0.0103 µM.

For the origin of these results see the EternaBench riboswitch data.
